Calls of active or inactive are those of the source. The rule behind the calls is not given here.
Experiments:
[1] = Growth inhibition of human 518A2 cells after 24 hrs by MTT assay; type: functional, cell-based; conditions: 518A2, 24 h
Outline: (§1)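 Cells seeded at 5000/well (Ea.hy926 10,000/well) and exposed for 24 h to dilution series of 100 µM–5 pM, with DMSO as solvent control. MTT (0.5 mg/mL final) for 2 h. Formazan dissolved in SDS/acetic acid/DMSO and read at 570 nm against a 630 nm background. Viability taken relative to DMSO controls; IC50 from dose–response curves, mean of four independent experiments.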

[2] = Cell cycle arrest in human MCF7/Topo cells assessed as G2/M index ratio at 100 nM after 24 hrs by propidium iodide staining-based flow cytometry relative to control; type: functional
[3] = Cell cycle arrest in human HCT116 cells expressing wild type p53 assessed as accumulation at S phase at 100 nM after 24 hrs by propidium iodide staining-based flow cytometry (reference value: 15.3%); type: functional; conditions: HCT-116
[4] = Cell cycle arrest in human HCT116 cells expressing wild type p53 assessed as accumulation at subG1 phase at 50 nM after 24 hrs by propidium iodide staining-based flow cytometry (reference value: 7.1%); type: functional; conditions: HCT-116
[5] = Cell cycle arrest in human MCF7/Topo cells assessed as accumulation at G1 phase at 100 nM after 24 hrs by propidium iodide staining-based flow cytometry (reference value: 47.8%); type: functional
[6] = Growth inhibition of human 518A2 cells after 72 hrs by MTT assay; type: functional, cell-based; conditions: 518A2, 72 h
Outline: (§2)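 5000 cells/well exposed for 72 h to dilution series of 100 µM–5 pM, with DMSO as solvent control. MTT 0.5 mg/mL final for 2 h, absorbance at 570/630 nm. Percentage viable cells taken versus DMSO controls; IC50 from dose–response curves, mean of four independent experiments.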

[7] = tested on: EA.hy 926; experiment: Antivascular activity in human EAhy926 cells assessed as induction of retraction of cells to nodes at 250 nM after 16 hrs by light microscopic analysis; type: functional, cell-based
Outline: (§3)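 Ea.hy926 cells (100,000/well) were seeded on Matrigel-coated coverslips and allowed 12 h to form vessel-like networks. Test agent (CA-4 100 nM; indoles 250 nM) or DMSO was then added for 16 h, and networks were documented by light microscopy. Viability was checked by 2 h MTT (0.5 mg/mL) relative to DMSO controls.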

[8] = tested on: Chorioallantoic membrane; experiment: Antivascular activity in fertilized white leghorn egg chorioallantoic membrane assessed as disruption of preformed blood vessel at 2.5 to 5 nmol after 24 to 48 hrs by stereomicroscopic analysis; type: functional, tissue-based; conditions: Gallus gallus
[9] = Cell cycle arrest in human HCT116 cells expressing wild type p53 assessed as apoptotic index ratio at 100 nM after 24 hrs by propidium iodide staining-based flow cytometry relative to control; type: functional; conditions: HCT-116
[10] = Cell cycle arrest in human MCF7/Topo cells assessed as apoptotic index ratio at 100 nM after 24 hrs by propidium iodide staining-based flow cytometry relative to control; type: functional
[11] = Growth inhibition of human HCT116 cells expressing wild type p53 after 72 hrs by MTT assay; type: functional, cell-based; conditions: HCT-116, 72 h
Outline: (§4)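 HCT-116 cells, p53 wild-type or p53-/-, seeded at 5000/well and treated 72 h with dilution series (100 µM–5 pM) or DMSO. MTT 0.5 mg/mL for 2 h, absorbance at 570/630 nm. Viability relative to DMSO controls; IC50 from dose–response curves, mean of three independent experiments ± S.D.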

[12] = Cell cycle arrest in human MCF7/Topo cells assessed as accumulation at G2/M phase at 100 nM after 24 hrs by propidium iodide staining-based flow cytometry (reference value: 31.6%); type: functional
[13] = Cell cycle arrest in human MCF7/Topo cells assessed as accumulation at subG1 phase at 100 nM after 24 hrs by propidium iodide staining-based flow cytometry (reference value: 4.6%); type: functional
[14] = Cell cycle arrest in human HCT116 cells expressing wild type p53 assessed as G2/M index ratio at 100 nM after 24 hrs by propidium iodide staining-based flow cytometry relative to control; type: functional; conditions: HCT-116
[15] = Cell cycle arrest in human HCT116 cells expressing wild type p53 assessed as G2/M index ratio at 50 nM after 24 hrs by propidium iodide staining-based flow cytometry relative to control; type: functional; conditions: HCT-116
[16] = Growth inhibition of chicken cardiomyocytes after 48 hrs by MTT assay; conditions: Gallus gallus, Cardiomyocyte
Outline: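 Chicken heart fibroblasts explanted from 10-day-old embryos, seeded at 10,000/well; cardiomyocytes seeded at 20,000/well. Dilution series given for 48 h, DMSO as control. MTT 0.5 mg/mL for 2 h, absorbance at 570/630 nm. Viability versus DMSO controls; IC50 from dose–response curves, mean of three independent experiments.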

[17] = Cytotoxicity against human EAhy926 cells assessed as cell viability at 250 nM after 16 hrs by MTT assay relative to control; type: cell-based, EA.hy 926; conditions: read-out: Activity
Outline: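 Ea.hy926 cells (100,000/well) placed on Matrigel-coated coverslips and left 12 h to form networks, then given 250 nM for 16 h. Viability measured by 2 h incubation with 0.5 mg/mL MTT and formazan absorbance, calculated relative to DMSO controls.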

[18] = tested on: HT-29; experiment: Growth inhibition of combretastatin A-4 resistant human HT-29 cells after 24 hrs by MTT assay; type: functional, cell-based; conditions: HT-29, 24 h; outline: as §1
[19] = tested on: EA.hy 926; experiment: Antivascular activity in human EAhy926 cells assessed as change in cell morphology from stretched to rounded form at 250 nM after 16 hrs by light microscopic analysis; type: functional, cell-based; outline: as §3
[20] = Growth inhibition of p53 null human HCT116 cells after 72 hrs by MTT assay; type: functional, cell-based; conditions: HCT-116, 72 h; outline: as §4
[21] = Growth inhibition of human EAhy926 cells after 24 hrs by MTT assay; type: cell-based; conditions: EA.hy 926, 24 h; outline: as §1
[22] = Growth inhibition of human MCF7/Topo cells after 24 hrs by MTT assay; type: functional, cell-based; outline: as §1
[23] = organism: Sus scrofa; experiment: Inhibition of porcine brain alpha/beta tubulin polymerization at 5 uM measured every 20 sec by microplate reader analysis
[24] = Cell cycle arrest in human HCT116 cells expressing wild type p53 assessed as accumulation at G2/M phase at 100 nM after 24 hrs by propidium iodide staining-based flow cytometry (reference value: 21%); type: functional; conditions: HCT-116
[25] = tested on: EA.hy 926; experiment: Antivascular activity in human EAhy926 cells assessed as disruption of preformed blood vessel lke network at 250 nM after 16 hrs by matrigel based tube formation assay; type: functional, cell-based; outline: as §3
[26] = Cell cycle arrest in human HCT116 cells expressing wild type p53 assessed as accumulation at G1 phase at 50 nM after 24 hrs by propidium iodide staining-based flow cytometry (reference value: 56.7%); type: functional; conditions: HCT-116
[27] = Cell cycle arrest in human HCT116 cells expressing wild type p53 assessed as accumulation at G1 phase at 100 nM after 24 hrs by propidium iodide staining-based flow cytometry (reference value: 56.7%); type: functional; conditions: HCT-116
[28] = tested on: HT-29; experiment: Growth inhibition of combretastatin A-4 resistant human HT-29 cells after 72 hrs by MTT assay; type: functional, cell-based; conditions: HT-29, 72 h; outline: as §2
[29] = Cell cycle arrest in human HCT116 cells expressing wild type p53 assessed as apoptotic index ratio at 50 nM after 24 hrs by propidium iodide staining-based flow cytometry relative to control; type: functional; conditions: HCT-116

Row | SMILES | IC50 [1] [nM] | Ratio [2] | Activity [3] [%] | Activity [4] [%] | Activity [5] [%] | IC50 [6] [nM] | Activity [7] | Activity [8] | Ratio [9] | Ratio [10] | IC50 [11] [nM] | Activity [12] [%] | Activity [13] [%] | Ratio [14] | Ratio [15] | IC50 [16] [nM] | viability at 16 h, 0.25 µM [17] [%] | IC50 [18] [nM] | Activity [19] | IC50 [20] [nM] | other results
1 | COc1cc(-c2ncn(C)c2-c2ccc3c(c2)c(Cl)cn3C)cc(Br)c1OC.Cl | 51.9 | 5.5 | 5.4 | 16.2 | 14.4 | 28.2 | Active | inactive | 19.7 | 21.1 | 27.4 | 52.4 | 24.6 | 17.9 | 0.9 | 3970 | > 90 | 31.3 | Active | 21.3 | IC50 [21]: 29.9 nM; IC50 [22]: 18.8 nM; inhibition [23]: inactive; Activity [24]: 59.7%; Activity [25]: Active; Activity [26]: 53.9%; Activity [27]: 9%; IC50 [28]: 23.4 nM; Ratio [29]: 10.2
2 | COc1cc(-c2ncn(C)c2-c2ccc3c(c2)c(Cl)cn3C)cc(OC)c1OC | 65.4 | 3.9 | 7.8 | 30.6 | 16.5 | 18.2 | Active | inactive | 26.1 | 27.2 | 9.5 | 42.9 | 30.7 | 14.8 | 0.9 | 1870 | > 90 | 26.2 | Active | 26.2 | IC50 [21]: 24.6 nM; IC50 [22]: 20.2 nM; inhibition [23]: Active; Activity [24]: 50.5%; Activity [25]: Active; Activity [26]: 43.6%; Activity [27]: 9.3%; IC50 [28]: 15.6 nM; Ratio [29]: 24.4

From ChEMBL document CHEMBL3822382 (Eur J Med Chem, 2016)
